In PubChem BioAssay AID1257 (The Scripps Research Institute Molecular Screening Center, 2008):
The list shows a part of the results. Activity calls are given as the source filed them.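 The calls were made as follows: active = mean inhibition of triplicate wells above the hit cutoff set in the primary screen (cut at about 17% in these data); inactive = the rest.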

The compounds below were run against Neuropeptide Y receptor type 2 (Homo sapiens) (UniProt P49146) (assay: NPY-Y2 receptor antagonists, retest of hits, confirmation, HEK293-CNG cells, membrane potential fluorescence, triplicate (AID 1257;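 also: 0% = DMSO with NPY challenge and 100% = BIIE0246 high control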)). Details: HEK293 NPY-Y2 CNG channel, at 2.8 µM, active compounds read high.
Summary of the method: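 System – HEK293 cells expressing NPY-Y2 receptor and CNG channel · Also added – NPY 8 nM plus isoproterenol 1 µM, Ro 20-1724 25 µM · Compound dosing – single nominal compound dose of 2.8 µM · Incubation – 60 min NPY incubation, room temperature · Technique – voltage-sensitive dye fluorescence · Measure – 30-min to baseline fluorescence ratio, control-normalized · Repeats – three replicates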

Chain of Neuropeptide Y receptor type 2 (Homo sapiens) (P49146 whole entry, looked up): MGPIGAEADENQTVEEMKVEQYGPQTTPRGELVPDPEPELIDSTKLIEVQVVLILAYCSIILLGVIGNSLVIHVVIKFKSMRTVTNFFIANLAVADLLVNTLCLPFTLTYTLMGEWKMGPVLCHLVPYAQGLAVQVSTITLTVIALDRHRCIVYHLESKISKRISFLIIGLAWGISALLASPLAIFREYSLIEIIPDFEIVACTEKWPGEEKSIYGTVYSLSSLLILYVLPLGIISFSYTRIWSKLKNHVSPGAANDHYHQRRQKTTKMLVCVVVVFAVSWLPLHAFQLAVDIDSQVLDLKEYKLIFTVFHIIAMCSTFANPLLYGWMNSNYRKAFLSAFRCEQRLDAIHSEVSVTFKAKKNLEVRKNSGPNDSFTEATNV

inhibition, active:
COc1cccc(-c2ccc(C#N)c(SCC(=O)NCCc3ccc(Cl)cc3)n2)c1 23.6%, COc1ccc(NC(=O)/C(Cl)=C(/Cl)S(=O)Cc2ccc(C)cc2)cn1 (centres undefined) 60.8%, Cc1ccc(S(=O)(=O)N(Cc2ccc(Cl)cc2)c2ccccc2C(=O)NCc2cccnc2)cc1 21.4%, N#Cc1ccc(N2Cc3ccccc3/C2=N/C(=O)Nc2ccc(Cl)cc2)cc1 144%, Cc1ccc(CCC(=O)Nc2ncc(Cc3cc(Cl)ccc3Cl)s2)o1 28.3%, Cc1cc(C)nc(-n2ncc3c2CC(c2ccc(C(C)C)cc2)CC3=O)n1 (centres undefined) 24.2%, N=c1n(Cc2ccc(Cl)cc2)c2ccccc2n1CC(O)c1ccco1 (centres undefined) 17.8%, COc1ccc(-c2noc(COc3ccc(Cl)c(C)c3)n2)cc1 32.4%, COc1ccc(/C=C/C(=O)NC(=S)NN2CCCCC2c2cccnc2)cc1 (centres undefined) 63.5%, Cc1ccccc1N1CCN(CCCOc2ccc3c(C)cc(=O)oc3c2)CC1 21.9%

inhibition, inactive:
O=C1CC(c2cccc(Cl)c2)CC(O)=C1C=Nc1ccccc1 (centres undefined) 16.5%, O=C(CC(O)(C(F)(F)F)C(F)(F)F)Nc1ccc(Cl)c(Cl)c1 8.21%, CCCCCNC(=O)Cc1ccc(OC)cc1 -1.6%, Cc1ccccc1OC(=O)Cn1c(C(F)(F)F)nc2ccccc21 3.55%, c1ccc(-c2cc3c(NCC4COc5ccccc5O4)ncnc3s2)cc1 (centres undefined) 15.2%, CCOc1ccc(C(O)Cn2c(=N)n(CCN3CCCCC3)c3ccccc32)cc1 (centres undefined) 14.8%, CCOc1ccc(S(=O)(=O)N/N=C(\C)c2ccc(Cl)c(Cl)c2Cl)cc1 16%, Cc1cc(C(=O)OCC(=O)N2c3ccccc3NC(=O)C2(C)C)c(C)n1-c1ccccc1 17.1%, COC(=O)c1ccc(CSc2nc3cc(Cl)ccc3o2)cc1 12.9%, CC12CN(Cc3ccccc3)CC(C)(CN(Cc3ccccc3)C1)C2=NO 10.7%, Cc1cccc(OCC(O)Cn2c(=N)n(CCN3CCOCC3)c3ccccc32)c1 (centres undefined) 6.36%, C=CCNCCCCOc1ccccc1 -1.34%, O=S(=O)(Cc1cc(Sc2ccccc2)nc(-c2ccccc2)n1)c1ccccc1 7.19%, CN(C)Cc1ccc(F)cc1Sc1cc(Cl)ccc1Cl 9.81%, CCOC(=O)C(C)Sc1nc2ccccc2c(=O)n1CC1CCCCC1 (centres undefined) 8.48%, Cc1ccc(C2=NN(C)c3nc4ccccc4n3C2)cc1 4.08%, COc1ccc(-c2nc3ccccc3n2CCC(C)C)cc1OC 7.79%, O=C(Oc1ccccc1)Oc1ccc2c(c1)oc(=O)c1ccccc12 6.38%, N#Cc1ccc(C(c2nnnn2CCc2ccccc2)N2CCCCCC2)cc1 (centres undefined) 7.32%, COc1ccc(/C(N)=N/OC(=O)CCCc2ccccc2)cc1 8.36%, CCCc1nc(SCC(=O)Nc2ccccc2OC)c2c(=O)n(C)c(=O)n(C)c2n1 9.29%, CCCCC(O)(CCCC)C(=O)NN(C(=O)CCl)c1ccccc1 6.12%, Cc1ccc(NC(=O)CN2CCC3(O)CCCCC3C2c2ccc3c(c2)OCO3)c(C)c1 (centres undefined) 7.05%, O=C(Nc1nnc(SCc2c(Cl)cccc2Cl)s1)C1CCCO1 (centres undefined) 15.9%
